# In ChEMBL document CHEMBL1132342, “Novel hypotensive agents from Verbesina caracasana. 6. Synthesis and pharmacology of caracasandiamide” (1999):
# “And” between values parts separate entries of the source, which are not always exact repeats. Identical values can stand only once.
# Columns and labels:
# Rattus norvegicus [1] = assay: Maximum rate of rise of the left ventricular isovolumetric pressure was measured after iv administration of 1600 ug/Kg in the presence of acetylcholine (agonist) in anesthetized rats; type: functional, Heart left ventricle
# Procedure, shortened: (§1)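 Anesthetized male Wistar rats, two groups of 8, received 400 or 1600 µg/kg iv. Before and after this dose, iv agonist challenges were given: noradrenaline 1 µg/kg, adrenaline, acetylcholine 2.50 µg/kg, or isoprenaline. Systolic/diastolic BP, heart rate and dP/dt responses were recorded before (control) and after dosing; significance was set at p < 0.05 versus control.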
# Rattus norvegicus [2] = assay: Maximum rate of rise of the left ventricular isovolumetric pressure was measured after iv administration of 100 ug/Kg in anesthetized rats; type: functional, Heart left ventricle
# Procedure, shortened: (§2)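 Urethane-anesthetized (10% w/v, […] ip in saline) adult male Wistar rats, trachea cannulated, breathing spontaneously, 37 °C. Femoral artery catheter for blood pressure, femoral vein for dosing. Sequential iv doses 50–3200 µg/kg (ratio 2.0) in saline, each given after parameters returned to baseline. Peak changes recorded; means ± SE, n = 12 (n = 7 at 3200 µg/kg).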
# Rattus norvegicus [3] = assay: Change in diastolic blood pressure after iv administration of 400 ug/Kg in the presence of adrenaline (agonist) in anesthetized rats; type: functional, Artery
# Procedure, shortened: (§3)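 Urethane-anesthetized male Wistar rats (16 rats, two equal groups) received 400 or 1600 µg/kg compound iv. Cardiovascular responses to iv agonist boluses (noradrenaline 1 µg/kg, acetylcholine 2.50 µg/kg, adrenaline, isoprenaline) were measured before and after compound dosing. Peak responses are given as mean ± SE; p < 0.05 versus control mean.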
# Rattus norvegicus [4] = assay: Change in respiratory frequency after iv administration of 1600 ug/Kg in anesthetized rats; type: functional
# Procedure, shortened: (§4)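 Male Wistar rats (299 ± 3 g) were anesthetized with ethylurethane ip, tracheally cannulated and breathing spontaneously, at 37 °C, and stabilized for 60 min. Doses of 50-3200 µg/kg (ratio 2.0) in saline were injected by femoral vein, 50 µL each. Recordings: femoral arterial BP, electromagnetic abdominal-aortic flow, SV from integrated pulsatile flow, polygraphic RF. Peak changes, mean ± SE, n = 12 (n = 7 at 3200).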
# Rattus norvegicus [5] = assay: Change in stroke volume after iv administration of 800 ug/Kg in anesthetized rats; type: functional; procedure, shortened: as §4
# Rattus norvegicus [6] = assay: Change in systolic blood pressure after iv administration of 1600 ug/Kg compound (treatment with papaverine(1 mg/Kg/min, iv)in anesthetized rats; type: functional, Artery
# Procedure, shortened: (§5)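 Urethane-anesthetized male Wistar rats, 6 per group, received iv doses of 200-1600 µg/kg (ratio 2.0) given alone or under a pretreatment. Pretreatments were continuous iv papaverine infusion (1 mg/kg/min), reserpine 5 mg/kg/day ip for 2 days, or hexamethonium 5 mg/kg iv. Peak changes in femoral arterial BP and HR were recorded; values are mean ± SE.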
# Rattus norvegicus [7] = assay: Change in systolic blood pressure after iv administration of 400 ug/Kg compound (treatment with hexamethonium (5 mg/Kg, iv)in anesthetized rats; type: functional, Artery; procedure, shortened: as §5
# Rattus norvegicus [8] = assay: Maximum rate of rise of the left ventricular isovolumetric pressure was measured after iv administration of 1600 ug/Kg in anesthetized rats; type: functional, Heart left ventricle; procedure, shortened: as §2
# Rattus norvegicus [9] = assay: Maximum rate of rise of the left ventricular isovolumetric pressure was measured after iv administration of 400 ug/Kg in the presence of isoprenaline (agonist) in anesthetized rats; type: functional, Heart left ventricle; procedure, shortened: as §1
# Rattus norvegicus [10] = assay: Maximum rate of rise of the left ventricular isovolumetric pressure was measured after iv administration of 400 ug/Kg in anesthetized rats; type: functional, Heart left ventricle; procedure, shortened: as §2
# Rattus norvegicus [11] = assay: Change in mean aortic flow after iv administration of 800 ug/Kg in anesthetized rats; type: functional; procedure, shortened: as §4
# Rattus norvegicus [12] = assay: Change in heart rate after iv administration of 400 ug/Kg in the presence of isoprenaline (agonist) in anesthetized rats; type: functional; procedure, shortened: as §3
# Rattus norvegicus [13] = assay: Change in systolic blood pressure after iv administration of 400 ug/Kg in the presence of isoprenaline (agonist) in anesthetized rats; type: functional, Artery; procedure, shortened: as §1
# Rattus norvegicus [14] = assay: Change in mean aortic flow after iv administration of 200 ug/Kgin anesthetized rats; type: functional; procedure, shortened: as §4
# Rattus norvegicus [15] = assay: Change in systolic blood pressure after iv administration of 400 ug/Kg in the presence of adrenaline (agonist) in anesthetized rats; type: functional, Artery; procedure, shortened: as §1
# Rattus norvegicus [16] = assay: Change in systolic blood pressure after iv administration of 50 ug/Kg in anesthetized rats; type: functional, Artery; procedure, shortened: as §2
# Rattus norvegicus [17] = assay: Maximum rate of rise of the left ventricular isovolumetric pressure after iv administration of 400 ug/Kg compound (treatment with hexamethonium (5 mg/Kg, iv)in anesthetized rats; type: functional, Heart left ventricle
# Procedure, shortened: (§6)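 Anesthetized rats, n = 6 per group, received iv doses of 200–1600 µg/kg (ratio 2.0) either alone (control) or under pretreatment: continuous iv papaverine infusion 1 mg/kg/min, reserpine 5 mg/kg/day ip for 2 days, or hexamethonium 5 mg/kg iv. Peak changes in BP, heart rate and dP/dt recorded; means ± SE, p < 0.05 versus control.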
# Rattus norvegicus [18] = assay: Change in stroke volume after iv administration of 400 ug/Kg in anesthetized rats; type: functional; procedure, shortened: as §4
# Rattus norvegicus [19] = assay: Change in systolic blood pressure after iv administration of 4.12 uM/kg in anesthetized rats; type: functional, Artery
# Procedure, shortened: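 Doses were 4.12 µM/kg (two agents), guanethidine 25, clonidine 0.108, hexamethonium 12, reserpine 8, papaverine 5 and histamine […]. Peak changes in systolic BP or HR were recorded.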
# Rattus norvegicus [20] = assay: Change in respiratory frequency after iv administration of 800 ug/Kg in anesthetized rats; type: functional; procedure, shortened: as §4
# Rattus norvegicus [21] = assay: Change in systolic blood pressure after iv administration of 800 ug/Kg compound (treatment with hexamethonium (5 mg/Kg, iv)in anesthetized rats; type: functional, Artery; procedure, shortened: as §6
# Rattus norvegicus [22] = assay: Change in heart rate after iv administration of 400 ug/Kg in the presence of acetylcholine (agonist) in anesthetized rats; type: functional; procedure, shortened: as §3
# Rattus norvegicus [23] = assay: Change in respiratory frequency after iv administration of 3200 ug/Kg in anesthetized rats; type: functional; procedure, shortened: as §4
# Rattus norvegicus [24] = assay: Change in diastolic blood pressure after iv administration of 1600 ug/Kg compound (treatment with reserpine(5 mg/kg/day for 2 days, ip)in anesthetized rats; type: functional, Artery
# Procedure, shortened: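 In anesthetized male Wistar rats, responses to iv compound (200–1600 µg/kg, ratio 2.0) were measured alone and under three pretreatments: continuous iv papaverine infusion (1 mg/kg/min), ip reserpine (5 mg/kg/day for 2 days), or iv hexamethonium (5 mg/kg). Peak changes are given as mean ± SE, n = 6 per group; p < 0.05 versus control.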
# Rattus norvegicus [25] = assay: Change in heart rate after iv administration of 1600 ug/Kg in anesthetized rats; type: functional
# Procedure, shortened: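 Adult male Wistar rats under ip ethylurethane (10% w/v in saline, 1 mL/kg) with tracheal cannula and spontaneous breathing, kept at 37 °C. Arterial BP was recorded by femoral artery catheter; compound in saline (50 µL) was given via femoral vein at 50–3200 µg/kg, ratio 2.0. Peak change is given as mean ± SE, n = 12 (n = 7 at 3200 µg/kg).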
compound,measurement,setting,value
COc1ccc(C2C(c3ccc(OC)c(OC)c3)[C@H](C(=O)NCCCC/N=C(\N)NCC=C(C)C)[C@@H]2C(=O)NCCCC/N=C(\N)NCC=C(C)C)cc1OC (stereo partly drawn) [CARACASANDIAMIDE],dP/dt,Rattus norvegicus [1],-6821 mmHg s-1
same,Change in dP/dt,Rattus norvegicus [2],18%
same,dP/dt,Rattus norvegicus [2],1129 mmHg s-1
same,BP,Rattus norvegicus [3],5 mmHg
same,Change in respiratory frequency,Rattus norvegicus [4],-61 beats min-1 and -64%
same,Change in stroke volume,Rattus norvegicus [5],-43%
same,Stroke volume,Rattus norvegicus [5],-86 µL
same,BP,Rattus norvegicus [6],-33 mmHg
same,BP,Rattus norvegicus [7],-41 mmHg
same,Change in dP/dt,Rattus norvegicus [8],60%
same,dP/dt,Rattus norvegicus [8],3676 mmHg s-1
same,dP/dt,Rattus norvegicus [9],13696 mmHg s-1
same,Change in dP/dt,Rattus norvegicus [10],43%
same,dP/dt,Rattus norvegicus [10],2615 mmHg s-1
same,Change in mean aortic flow,Rattus norvegicus [11],-34%
same,Mean aortic flow,Rattus norvegicus [11],-25 mL/min
same,Heart rate,Rattus norvegicus [12],69 beats min-1
same,BP,Rattus norvegicus [13],-36 mmHg
same,Mean aortic flow,Rattus norvegicus [14],-14 mL/min
same,BP,Rattus norvegicus [15],21 mmHg
same,BP,Rattus norvegicus [16],17 mmHg
same,Change in BP,Rattus norvegicus [16],16%
same,dP/dt,Rattus norvegicus [17],3938 mmHg s-1
same,Change in stroke volume,Rattus norvegicus [18],-23%
same,Stroke volume,Rattus norvegicus [18],-46 µL
same,BP,Rattus norvegicus [19],-43 mmHg
same,Change in respiratory frequency,Rattus norvegicus [20],-15 beats min-1 and -16%
same,BP,Rattus norvegicus [21],-50 mmHg
same,Heart rate,Rattus norvegicus [22],-30 beats min-1
same,Change in respiratory frequency,Rattus norvegicus [23],-67 beats min-1 and -70%
same,BP,Rattus norvegicus [24],-15 mmHg
same,Change in heart rate,Rattus norvegicus [25],-8%
same,Heart rate,Rattus norvegicus [25],-30 beats min-1
